Results from PMC3428850 (Molecular cancer therapeutics, 2012).
Values joined by “and” are separate entries in the source; they are usually repeats but may differ in a detail not shown here. Equal entries are not always repeated. Where two headings read alike, the source gives them in different places.

Experiments:
MDA-MB-231 cells = test: clonogenic survival assay; format: cell-based, human
Method in brief: (§1)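 Cells in RPMI 1640/10% FBS were exposed in 6-well plates for 16 h to etoposide or doxorubicin with or without test compound (1 μM), or to test compound alone. Cells then harvested and reseeded in drug-free medium. Colonies stained with crystal violet after 10-14 days and counted automatically. Fold enhancement = survival with cytotoxic alone / survival with cytotoxic + 1 μM test compound. Means ± SD, n = 3.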

SW620 xenografts = test: anti-tumour efficacy study, SW620 xenografts; format: in vivo, mice
Method in brief: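 Female athymic CD1-nu/nu mice with s.c. SW620, n = 5/group, treated once tumours were palpable (~5 × 5 mm, day 8-10). Controls: saline i.p. daily. Test compound 10 mg/kg i.p. for 5 days. Etoposide phosphate 11.35 mg/kg i.p. (10 mg/kg etoposide) daily × 5. Combination: test compound i.p. once or twice daily × 5, first dose just before etoposide. Caliper volume a²×b/2; median RTV (day 0 = 1); time to RTV4.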

V3 cells = test: clonogenic survival assay, DNA-PKcs-deficient cells; format: cell-based, Chinese hamster
Method in brief: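 Chinese hamster ovary V3 cells (DNA-PKcs-deficient) and V3-YAC cells (human DNA-PKcs on YAC; kept under G-418 500 μg/ml) in RPMI 1640/10% FBS. Etoposide alone or with 1 μM test compound, or test compound alone, for 16 h. Reseeded drug-free. Crystal violet colony counts after 10-14 days. Fold enhancement as survival ratio. Means ± SD of 3 independent experiments.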

MCF7 xenografts = test: anti-tumour efficacy study, MCF7 xenografts; format: in vivo; details: MCF7 tumour-bearing mice
M059J cells = test: clonogenic survival assay, DNA-PKcs-deficient cells; format: cell-based, human; details: M059J
Method in brief: (§2)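 Human glioblastoma M059J cells (DNA-PKcs-deficient) and M059-Fus-1 cells (chromosome 8 transfected; G-418 200 μg/ml) in DMEM/10% FBS. Etoposide or doxorubicin alone or with 1 μM test compound, or test compound alone, for 16 h. Reseeded drug-free. Crystal violet colony counts after 10-14 days. Fold enhancement as survival ratio. Means ± SD, n = 3.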

PI-3K δ = PI-3K δ (Homo sapiens, UniProt O00329); test: cell-free assay, PI-3K isoforms; format: biochemical; details: Supplementary Figure 1
[1] = format: in vivo, mice; details: for concentration at 60 min / concentration at 120 min: female, CD1-nu/nu (athymic), mouse, intravenous, 12.5 mg/kg
Method in brief: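 Female athymic CD1-nu/nu mice kept in SPF isolators, bearing MCF7 or SW620 xenografts (650 mm³). Test compound 12.5 mg/kg i.v. in equimolar phosphoric acid/saline, pH 5. Tumours homogenised in PBS (1:3 w/v) on ice. Plasma and tumour concentrations by LC-MS/MS. Means ± SD of 3 mice per time point.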

PI-3K [2] = test: PI-3K-dependent AKT phosphorylation; format: cell-based, human; details: SW620 cells
SW620 cells [3] = test: cell growth inhibition, SRB assay, 5-day continuous exposure; format: cell-based, human
LoVo cells [4] = test: cell growth inhibition, SRB assay, 5-day continuous exposure; format: cell-based, human
Method in brief: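 Human cancer cells in RPMI 1640 with 10% FBS, penicillin/streptomycin, at 37 °C and 5% CO2. Test compound (10 mM DMSO stock) given by continuous exposure for 5 days. Growth measured by SRB assay. […] Means ± SD of 3 independent experiments.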

LoVo cells [5] = test: clonogenic survival assay; format: cell-based, human
Method in brief: as §1

PI-3K [6] = test: PI-3K-dependent AKT phosphorylation; format: cell-based, human; details: read-out: IC50 PI-3K-mediated AKT phosphorylation; MCF7 cells, IGF-1 stimulated
Method in brief: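 MCF7 cells in RPMI 1640/10% FBS. Exposed to a concentration range of test compound for 1 h, then 50 ng/ml IGF-1 for 30 min. Western blot of AKT Ser473 relative to total AKT. Rise above unstimulated baseline in treated cells expressed as % of the rise in control cells. Mean of three independent experiments fitted to a sigmoidal dose-response curve for IC50.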

[7] = plasma pharmacokinetics following different routes of administration; format: in vivo, Balb C mice; details: for CL: mice
Method in brief: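 Female Balb C mice given test compound at 10 mg/kg i.v., i.p. or p.o. Vehicle: equimolar phosphoric acid in sterile saline, final pH 5. Plasma sampled at 5-360 min, 3 mice per time point. Plasma levels by LC-MS/MS. PK parameters calculated from mean values.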

M059-Fus-1 cells = test: clonogenic survival assay, DNA-PKcs-proficient cells; format: cell-based, human
Method in brief: as §2

SW620 cells [8] = test: clonogenic survival assay; format: cell-based, human
[9] = female, Balb C, mouse, ip, 10 mg/kg
[10] = female, Balb C, mouse, iv, 10 mg/kg
[11] = female, Balb C, mouse, po, 10 mg/kg

PI-3K δ, sequence (O00329 whole entry, species assumed, canonical isoform): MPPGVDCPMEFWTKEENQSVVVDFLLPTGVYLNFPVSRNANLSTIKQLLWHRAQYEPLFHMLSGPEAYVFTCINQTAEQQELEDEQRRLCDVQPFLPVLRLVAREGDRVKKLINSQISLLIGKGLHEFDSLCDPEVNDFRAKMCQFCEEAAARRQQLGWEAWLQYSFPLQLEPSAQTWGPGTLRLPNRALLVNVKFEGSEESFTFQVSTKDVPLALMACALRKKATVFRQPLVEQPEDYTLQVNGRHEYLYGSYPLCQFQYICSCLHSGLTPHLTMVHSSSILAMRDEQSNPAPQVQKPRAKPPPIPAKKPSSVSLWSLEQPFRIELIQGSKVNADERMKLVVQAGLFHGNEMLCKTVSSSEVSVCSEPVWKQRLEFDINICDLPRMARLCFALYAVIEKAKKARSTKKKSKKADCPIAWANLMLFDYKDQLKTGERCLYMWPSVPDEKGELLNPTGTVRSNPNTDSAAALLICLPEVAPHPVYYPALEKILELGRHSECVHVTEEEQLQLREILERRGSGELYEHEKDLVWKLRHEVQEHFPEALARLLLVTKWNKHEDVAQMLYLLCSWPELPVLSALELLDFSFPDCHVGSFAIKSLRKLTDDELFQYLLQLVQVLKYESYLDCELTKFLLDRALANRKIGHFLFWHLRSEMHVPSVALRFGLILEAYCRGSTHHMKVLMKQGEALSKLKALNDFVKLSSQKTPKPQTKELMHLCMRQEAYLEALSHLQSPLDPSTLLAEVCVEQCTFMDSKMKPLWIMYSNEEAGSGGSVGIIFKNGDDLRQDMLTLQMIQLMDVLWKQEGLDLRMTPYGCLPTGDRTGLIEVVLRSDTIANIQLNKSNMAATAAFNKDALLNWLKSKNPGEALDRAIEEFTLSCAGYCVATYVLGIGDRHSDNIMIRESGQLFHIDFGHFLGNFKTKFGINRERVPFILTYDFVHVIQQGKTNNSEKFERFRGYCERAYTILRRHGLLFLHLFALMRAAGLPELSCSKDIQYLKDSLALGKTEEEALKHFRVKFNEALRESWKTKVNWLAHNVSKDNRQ
PI-3K δ, sequence (P27986 whole entry partner, species assumed, canonical isoform): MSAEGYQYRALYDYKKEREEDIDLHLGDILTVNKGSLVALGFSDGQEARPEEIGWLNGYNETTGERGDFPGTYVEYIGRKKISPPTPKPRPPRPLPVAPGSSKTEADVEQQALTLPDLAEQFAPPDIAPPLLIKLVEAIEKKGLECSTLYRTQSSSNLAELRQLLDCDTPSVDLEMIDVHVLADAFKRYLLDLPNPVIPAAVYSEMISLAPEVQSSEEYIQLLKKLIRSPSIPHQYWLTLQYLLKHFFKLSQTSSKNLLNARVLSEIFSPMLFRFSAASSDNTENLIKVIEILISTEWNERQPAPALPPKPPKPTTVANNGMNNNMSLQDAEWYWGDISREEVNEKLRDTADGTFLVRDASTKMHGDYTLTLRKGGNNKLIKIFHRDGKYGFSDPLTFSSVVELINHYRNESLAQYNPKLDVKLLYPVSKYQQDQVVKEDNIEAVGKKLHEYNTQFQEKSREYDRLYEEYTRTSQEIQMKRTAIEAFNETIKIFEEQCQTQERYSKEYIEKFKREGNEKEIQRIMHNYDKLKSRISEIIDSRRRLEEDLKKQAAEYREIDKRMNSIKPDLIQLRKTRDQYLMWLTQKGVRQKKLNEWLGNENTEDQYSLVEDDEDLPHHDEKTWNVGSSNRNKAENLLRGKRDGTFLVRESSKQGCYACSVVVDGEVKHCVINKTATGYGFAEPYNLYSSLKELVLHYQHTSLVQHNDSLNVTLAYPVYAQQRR

CCN1CCN(CC(=O)Nc2ccc(-c3cccc4c(=O)cc(N5CCOCC5)oc34)c3sc4ccccc4c23)CC1 [KU-0060648, 2-(4-ethylpiperazin-1-yl)-N-(4-(2-morpholino-4-oxo-4H-chromen-8-yl)dibenzo[b,d]thiophen-1-yl)acetamide]
Fold enhancement of doxorubicin cytotoxicity (survival cytotoxic alone/survival cytotoxic + 1 μM KU-0060648) (MDA-MB-231 cells; MDA-MB-231, 100 nM doxorubicin, 16 hr): 3.8±0.6 fold
overall cell survival (clonogenic) (MDA-MB-231 cells; MDA-MB-231, 1 μM, 16 hr exposure, single agent): 41%
maximum body weight loss (SW620 xenografts; SW620 tumour-bearing mice): no body weight loss
fold increase of etoposide-induced tumour growth delay (SW620 xenografts; in both SW620 and MCF7 xenografts): up to 4.5 fold
fold enhancement of etoposide cytotoxicity (V3 cells; V3, 1 μM KU-0060648, 16 hours): 2.5 fold
reduction in cell viability, compound alone (V3 cells; V3, 1 μM, 16 hours): < 15%
maximum body weight loss (MCF7 xenografts): 3%
fold enhancement of doxorubicin cytotoxicity (M059J cells; 1 μM KU-0060648): 1.4 fold
reduction in cell viability, compound alone (M059J cells; 1 μM, 16 hours): < 5%
potency rank among the four PI-3K isoforms (PI-3K δ): greatest potency
concentration maintained in the tumour ([1]; SW620 xenografts, 12.5 mg/kg i.v., for at least 4 hours): over 1 μM
concentration at 60 min ([1]; plasma): 2100 ± 500 nM
concentration at 120 min ([1]; plasma): 700 ± 200 nM
concentration at 60 min ([1]; tumour (SW620 xenograft)): 4900 ± 300 nM
concentration at 120 min ([1]; tumour (SW620 xenograft)): 2900 ± 400 nM
inhibition of AKT phosphorylation (PI-3K [2]; at 10 μM): 42%
IC50 (PI-3K [2]; read-out: IC50 PI-3K-mediated AKT phosphorylation, IGF-1 stimulated): > 10000 nM
GI50 (SW620 cells [3]; Homo sapiens, SW-620, 120 h): 950 nM
inhibition of cell growth (SW620 cells [3]; SW620, 1 μM, 5 days, 1 µM): > 50% and 50%
total cell growth over 5 days, of DMSO treated controls (LoVo cells [4]; 1 μM): 10%
GI50 (LoVo cells [4]; Homo sapiens, 120 h): 210 nM
inhibition at 1 µM (LoVo cells [4]; Homo sapiens, 120 h, read-out: inhibition of cell growth): > 50%
Fold enhancement of doxorubicin cytotoxicity (survival cytotoxic alone/survival cytotoxic + 1 μM KU-0060648) (LoVo cells [5]; 100 nM doxorubicin, 16 hr): 73±29 fold
overall cell survival (clonogenic) (LoVo cells [5]; 1 μM, 16 hr exposure, single agent): ≥ 80%
IC50 (PI-3K [6]): 39 nM and 40 nM
CL ([7]; 10 mg/kg i.p): 54 mL/min/kg
CL ([7]; 10 mg/kg p.o): 35 mL/min/kg
AUC(0-inf) [7, 9]: 3150 ng·h/mL
Cmax [7, 9]: 900 ng/mL
Tmax [7, 9]: 0.5 h
bioavailability [7, 9]: 78%
half-life [7, 9]: 1.77 h
AUC(0-inf) [7, 10]: 4030 ng·h/mL
Cmax [7, 10]: 1900 ng/mL
Tmax [7, 10]: 0.0833 h
clearance [7, 10]: 41 mL/min/kg
half-life [7, 10]: 1.7 h
AUC(0-inf) [7, 11]: 4780 ng·h/mL
Cmax [7, 11]: 900 ng/mL
Tmax [7, 11]: 2 h
bioavailability [7, 11]: 119%
half-life [7, 11]: 2.37 h
fold enhancement of etoposide cytotoxicity (M059-Fus-1 cells; M059-Fus-1, 1 μM KU-0060648, 16 hours): 4 fold
fold enhancement of doxorubicin cytotoxicity (M059-Fus-1 cells; M059-Fus-1, 1 μM KU-0060648, depending on the doxorubicin concentration): up to 32 fold
reduction in cell viability, compound alone (M059-Fus-1 cells; M059-Fus-1, 1 μM, 16 hours): < 5%
Fold enhancement of doxorubicin cytotoxicity (survival cytotoxic alone/survival cytotoxic + 1 μM KU-0060648) (SW620 cells [8]; SW620, 100 nM doxorubicin, 16 hr): 12 fold and 12±8 fold
overall cell survival (clonogenic) (SW620 cells [8]; SW620, 1 μM, 16 hr exposure, single agent): ≥ 80%
